Measurements from different studies.
Lines come from different studies, so protocols differ.
Organism: Staphylococcus aureus
Observed: microbial growth

SMILES | assay | system | setting | MIC
CC(C)n1nc(-c2ccc3oc(N)nc3c2)c2c(N)ncnc21 |  | NCTC8325 |  | > 30 µM
COc1ccc(-c2nc3ccccc3n2Cc2ccccc2)cc1OC | broth dilution | ATCC29213 MSSA |  | 4 µg/mL
CC(=O)Nc1ccc(C(=O)Nc2ccc(C(=O)N[C@@H](CC(N)=O)C(=O)Nc3ccc(C(=O)Nc4ccc(C(=O)Nc5ccc(C(=O)O)cc5)c(O)c4OC(C)C)cc3)cc2)cc1 |  | ATCC29213 |  | 64 µg/mL
Cc1ccc(C)n1-c1ccc(-c2nnc(-c3ccccc3[N+](=O)[O-])[nH]2)cc1 | broth dilution | ATCC11632 | 18 h | 8 µg/mL
Nc1c(C(=O)Nc2ccc(C3=NCCN3)cc2)cccc1C(=O)Nc1ccc(C2=NCCN2)cc1 |  |  |  | > 64 µg/mL
c1ccc(NCc2ccc(Oc3ccccn3)cc2)cc1 |  |  |  | 1.8 µg/mL
CC(=O)NC[C@H]1CN(c2ccc(N3CCOCC3)c(F)c2)C(=O)O1 |  |  | clinical isolate | 1.56 µg/mL
CC(C)Oc1c(NC(=O)c2ccc(NC(=O)[C@H](CC(N)=O)NC(=O)c3ccc(C#Cc4ccc(C#N)cc4)cc3)cc2)ccc(C(=O)Nc2ccc(C(=O)O)cc2)c1O |  | ATCC29213 |  | ≤ 0.03 µg/mL
Cc1cc(Nc2cc(CN3CCOCC3)c3nc(C)c(Cc4ccc(Cl)cc4F)n3n2)n[nH]1 |  | NCTC8325 |  | 30 µM
Cc1cc(Cl)cc2sc(N(CCCn3ccnc3)C(=O)c3ccco3)nc12 |  | ATCC25923 |  | 2.6 µM
O=S(=O)(NCCNC/C=C/c1ccc(Br)cc1)c1cccc2cnccc12 |  | NCTC8325 |  | > 30 µM
CC1=NN(CNc2c(O)c(S(=O)(=O)O)cc3ccccc23)C(=O)C1=NNn1c(-c2ccccc2)nc2ccccc2c1=O | broth dilution |  | 24 h | 83.7 µM
CCCCCCCC(=O)Oc1c(C)c(O)c(C(=O)/C=C/c2ccccc2)c(OC)c1C | broth dilution | ATCC25923 |  | > 5000 µg/mL
Cc1cnc(Nc2ccc(N3CCN(C)CC3)cc2)nc1Nc1cccc(S(=O)(=O)NC(C)(C)C)c1 |  | NCTC8325 |  | > 30 µM
c1cncc(-c2nc3ccccc3[nH]2)c1 | broth dilution | ATCC29213 MSSA |  | 128 µg/mL
O=C1NC(=S)N/C1=C\c1c2ccccc2c(-c2ccc(N(c3ccccc3)c3ccccc3)cc2)c2ccccc12 | broth dilution | ATCC43300 |  | > 1000 µg/mL
O=C1NC(=O)/C(=C/c2ccc3nccc(-c4ccncc4)c3c2)S1 |  | NCTC8325 |  | > 30 µM
C/C=C(\C)c1cc(O)c(C)c(OC(=O)c2c(C)c(Cl)c(O)c(Cl)c2O)c1 | broth dilution | CCARM3090 |  | 4 µg/mL
Cc1cc2c([nH]c3ccccc32)c2c1C(=O)C=CC2=O |  | ATCC29213 |  | 64 µg/mL
Cc1cc(NC(=O)Nc2ccc3c(c2)OC(F)(F)O3)ccc1Cl |  | NCTC8325 |  | 0.5 µM
Cc1cc(C)cc(NC(=O)CN(C)S(=O)(=O)c2ccc3[nH]c4c(c3c2)CCCC4)c1 |  |  |  | > 128 µg/mL
C/C=C(\C)c1cc(OC(=O)c2c(O)c(C)c(O)c(Cl)c2/C(C)=C/C)c(C)c(O)c1C(=O)O | broth dilution | ATCC29213 |  | 64 µg/mL
